Source: PubChem BioAssay
The list is not random: actives were taken first. Their share in the collection is about 1.8%.
Tn7 DDE FP – disrupts Tn7 cyclic peptide binding to fibrin D-Dimer-E complex. P02675. FP displacement of FITC-Tn7 peptide from fibrin DD(E); 0% = median of compound wells per plate. inhibition, % at 8.3 µM. 370,000 compounds, 0.13% hits;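 active means inhibition above the mean of compounds falling within the control limits plus 3 SD of them, cut at about 14% in these data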
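system = human fibrin DD(E) protein | quantity = DD(E) 2 µM final | medium = Tris/NaCl/CaCl2 buffer, pH 7.8 | also added = labelled Tn7 tracer, 0.1 µM | compound dosing = single point at 8.3 µM | timing = compound with protein 10 min, then 3 h after probe, room temperature | signal = FP measurement | benchmarks = Aha-Tn7 high control | repeats = one replicate per compound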
mABHD4 FP – inhibitors of mouse ABHD4 | Q8VD66 | purified mABHD4, FP-Rh probe fluorescence polarization | inhibition, % at 8.92 µM | 370,000 compounds, 0.54% hits | AID 720543;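 active means inhibition exceeding the mean over every tested compound plus 3 SD, cut at about 30% in these data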
Target sequence (Q8VD66 whole entry, looked up): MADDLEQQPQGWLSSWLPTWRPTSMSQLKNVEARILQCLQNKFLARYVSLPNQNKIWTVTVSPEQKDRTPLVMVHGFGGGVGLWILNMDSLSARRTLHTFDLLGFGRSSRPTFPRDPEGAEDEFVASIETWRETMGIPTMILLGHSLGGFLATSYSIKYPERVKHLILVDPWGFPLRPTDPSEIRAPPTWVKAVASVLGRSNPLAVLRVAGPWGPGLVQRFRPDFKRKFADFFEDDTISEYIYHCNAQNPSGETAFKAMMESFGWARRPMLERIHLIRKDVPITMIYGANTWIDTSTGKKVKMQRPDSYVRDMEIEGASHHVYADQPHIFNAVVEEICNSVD
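System: mouse ABHD4 enzyme, wild type / Medium: HEPES pH 7.0, NaCl, Pluronic buffer / Reagent: FP-Rh activity-based fluorescent probe / Control set: S159A mutant high control, sample median low control / Detection: fluorescence polarization with parallel and perpendicular emission, 525/598 nm / Schedule: 45 min + 60 min at 25 °C / Compound dosing: 8.92 µM, single dose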
TCR CD3 inh – human TCR-CD3 binding inhibition; TAMRA-labeled TCR probe fluorescence, biochemical; inhibition, % at 9.4 µM; 360,000 compounds, 0.37% hits; AID 651800; in the data active means inhibition above about 19%;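 further: recombinant mutant TCR 2C K166C tagged with TAMRA read by polarization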
SIAE inh – blocks human sialic acid acetylesterase. SIAE FP-Rh probe binding, fluorescence polarization. inhibition, % at 9.66 µM. Q9HAT2. 370,000 compounds, 0.69% hits. AID 1053197;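 active means inhibition above a cutoff: mean of compounds within the control limits plus 3 SD of those, cut at about 17% in these data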
Tn6 DDE FP – disrupts Tn6 cyclic peptide binding to fibrin D-Dimer-E complex. P02675. Fibrin DD(E) TRITC-Tn6 fluorescence polarization displacement. inhibition, % at 8.3 µM. 370,000 compounds, 0.21% hits. AID 720509;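 active means inhibition above a per-campaign cutoff: mean of compounds within control limits plus 3 SD, cut at about 15% in these data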
HTRA1 inhibitor – blocks human HTRA1 serine peptidase | recombinant HTRA1, FP-rhodamine activity-based probe, fluorescence polarization | Q92743 | inhibition, % at 5.96 µM | AID 504803 | 340,000 compounds, 0.5% hits; in the data active means inhibition above about 36%
A number is an active result; - = inactive; . = no result shown; + = active, no number.

SMILES | Tn7 DDE FP | mABHD4 FP | TCR CD3 inh | SIAE inh | Tn6 DDE FP | HTRA1 inhibitor
CN[C@H]1C[C@H]2c3[nH]c4c(-c5ccc6c(c5)OCO6)cccc4c3CCN2C[C@H]1[C@H](C)O | - | - | . | - | - | .
CC(=O)Nc1ccc(NC2=C/C(=N/S(=O)(=O)c3cccs3)c3ccccc3C2=O)cc1 | - | 34 | - | - | - | .
Nc1nc(-c2ccccn2)nc(N)c1Cc1ccccc1F | - | - | - | - | - | -
Cc1ccccc1CN1CCCCC(NC(=O)c2ccc(-c3ccccc3)cc2)C1=O (configuration not stated) | - | - | . | - | - | .
CN1\C(=C/C=C/C=C/C=[N+](C)C)C(C)(C)c2ccccc21 | - | - | - | - | 31 | -
Cc1cccc(-n2c(O)c(C=Nc3ccccc3O)c3ccccc3c2=O)n1 | - | - | 40.5 | - | - | -
CC(C)C[C@H]1CN=C(N(C)C)N1CCCCc1ccccc1 | - | - | - | - | - | -
COCCNC(=O)c1onc(CSc2ccccc2C)c1C(=O)O | - | - | - | - | 22 | -
Cc1cccc(Oc2coc3cc(OC(=O)c4cccs4)ccc3c2=O)c1 | - | - | - | - | - | 68.7
COc1cccc(N2C(=O)CC(Nc3ccc(N4CCOCC4)cc3)C2=O)c1 (configuration not stated) | . | . | . | . | . | 51
O=S1(=O)c2c(cccc2N2CCSCC2)Oc2ccccc2CN1Cc1cn(Cc2cccc(C(F)(F)F)c2)nn1 | - | - | . | - | - | .
Nc1n[nH]c2cc(=O)n(-c3cccc(C(F)(F)F)c3)nc12 | - | - | - | - | - | -
O=C(N/N=C/c1cccc([N+](=O)[O-])c1)c1c[nH]c2ccccc12 | - | - | - | - | - | -
COc1cc(/C=N/Nc2nc3c(c(=O)n(C)c(=O)n3C)n2Cc2ccccc2)ccc1OC(=O)c1ccco1 | - | - | - | 21.1 | - | -
Cc1cc(Br)c2c(c1)=C(c1sc(N3CCCCCC3)nc1O)C(=O)N=2 | - | - | - | - | - | -
O=c1[nH]c2c(s1)C=Nc1ccccc1N2 | 30.2 | - | - | - | - | -
COC(=O)[C@H](CC(C)C)N1Cc2nnn(Cc3ccc(C)cc3)c2-c2cc(F)ccc2S1(=O)=O | - | - | . | - | - | .
O=C(Nc1ccccc1)c1ccccc1NC(=O)c1ccccc1[N+](=O)[O-] | - | - | - | - | - | -
C=CCNC(=O)CN(Cc1ccccc1)S(=O)(=O)c1ccc(C)cc1 | - | - | - | - | - | -
Cc1ccc(Oc2coc3cc(OC(=O)c4cccs4)ccc3c2=O)cc1 | - | - | - | - | - | 70.0
Cc1cc(C)c(S(=O)(=O)/N=C2/C=C(Sc3ncn[nH]3)C(=O)c3ccccc32)cc1C | - | 42.8 | - | 19.9 | - | -
C=CCNC(=O)c1ccsc1N | - | - | - | - | 17 | .
CCn1c2ccccc2c2cc(NC(=O)CSc3nnc(-c4cccc(Cl)c4)o3)ccc21 | - | - | - | 27 | - | -
Cc1cc(O)ccc1Nc1nc2ccccc2nc1Nc1ccc(O)cc1C | - | - | - | 19.9 | - | -
O=[N+]([O-])c1cc(CN2CCCC2)c2cccnc2c1O | . | . | . | . | . | 54
SMILES | Tn7 DDE FP | mABHD4 FP | TCR CD3 inh | SIAE inh | Tn6 DDE FP | HTRA1 inhibitor
CCN1CCN(Cc2ccc(NC(=O)c3cc(NC(=O)C(=O)c4c[nH]c5ccccc45)cc(OC)c3)cc2C(F)(F)F)CC1 | - | - | - | - | 43.8 | -
CC(C)N1CC2(CC(c3ccccc3F)=NO2)CN1C(=O)c1ccc(C(C)(C)C)cc1 (configuration not stated) | - | - | - | - | - | -
Cc1ccc(NC(=O)C2CCN(C(=O)c3ccccc3C)CC2)cc1 | - | - | - | - | - | -
CN(C)c1ccc(/C=C/c2ccc3c4ccccc4ccc3[n+]2-c2ccccc2)cc1 | - | - | - | - | + | -
COc1cccc2c1C(=O)c1c(O)c3c(c(O)c1C2=O)C[C@@](O)(C(=O)CO)C[C@@H]3O[C@H]1C[C@H](N)[C@@H](O)[C@H](C)O1 | . | . | . | . | . | 69
Clc1ccc2nc3c4ccccc4cnn3c2c1 | - | - | - | - | - | -
N=c1c2c(ccn1Cc1ccccc1)Oc1ccc3ccccc3c1C2c1ccccc1 (configuration not stated) | - | - | . | - | - | .
